{"source": "paper PMC3086141", "about": "(Circulation. Cardiovascular interventions, 2011)", "key": {"[1]": {"test": "Quantification of bivalirudin concentration in plasma of PCI patients", "format": "in vivo", "details": "both, human, iv, Residual plasma drug levels two hours after discontinuation of infusion, 2 h POST, LC/MS/MS", "outline": "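Test compound given to 22 PCI patients as an IV bolus followed by continuous infusion. Plasma sampled at baseline, about 5 min post-bolus, 30 min into infusion (or at PCI end if earlier), and 5 min, 15 min and 2 h after infusion stopped. Levels measured by LC/MS/MS with a […] detection threshold. Data given as mean ± SD.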"}, "[2]": {"details": "PCI patients; bolus of 1.0 mg/kg followed by infusion of 2.5 mg/kg/h; cited from earlier work"}}, "data": [{"smiles": "CC[C@H](C)[C@H](NC(=O)[C@H](CCC(=O)O)NC(=O)[C@H](CCC(=O)O)NC(=O)[C@H](Cc1ccccc1)NC(=O)[C@H](CC(=O)O)NC(=O)CNC(=O)[C@H](CC(N)=O)NC(=O)CNC(=O)CNC(=O)CNC(=O)CNC(=O)[C@@H]1CCCN1C(=O)[C@H](CCCNC(=N)N)NC(=O)[C@@H]1CCCN1C(=O)[C@H](N)Cc1ccccc1)C(=O)N1CCC[C@H]1C(=O)N[C@@H](CCC(=O)O)C(=O)N[C@@H](CCC(=O)O)C(=O)N[C@@H](Cc1ccc(O)cc1)C(=O)N[C@@H](CC(C)C)C(=O)O", "note": "[bivalirudin]", "values": [{"measurement": "level at time molar", "setting": "[1]", "result": 200, "unit": "nM"}, {"measurement": "Mean steady-state bivalirudin plasma levels, original dosage", "setting": "[2]", "result": 5.6, "unit": "µM"}, {"measurement": "Terminal half-life, original dosage", "setting": "[2]", "result": 25, "unit": "min"}]}]}
